Experimental data taken from ChEMBL document CHEMBL1124764, “Cytotoxicity and antitumor activity of some tetrahedral bis(diphosphino)gold(I) chelates” (J Med Chem, 1990).

Key:
[1] = system: P388; assay: In vivo maximally tolerated dose for B6D2F1 mice on an ip P388 leukemia every day for 5 days regimen; format: functional, organism-based; conditions: Mus musculus
How it was run: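 B6D2F1 mice inoculated ip with 10⁶ P388 leukemia cells. Complex in DMA or ethanol plus saline, with Cremophor-EL if needed, 0.5 mL, freshly made. Given ip days 1–5 starting 24 h after inoculation, at five log-spaced doses to find the MTD. Groups of six; untreated and cisplatin controls. Mortality checked daily for 45 days; end points MST and ILS.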

[2] = system: P388; assay: In vivo maximum increase in lifespan produced in mice bearing ip P388 leukemia; format: functional, organism-based; conditions: Mus musculus
How it was run: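 B6D2F1 mice were inoculated ip with 10⁶ P388 leukemia cells. Complexes in DMA or ethanol plus saline (Cremophor-EL if precipitating) were given ip in 0.5 mL on days 1–5, starting 24 h after inoculation, at five log-spaced doses. Untreated and cisplatin controls were included. Mice were monitored daily for 45 days. ILS = % increase in median survival versus untreated controls, at MTD; >30% counted as active.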

[3] = system: B16; assay: In vitro concentration which inhibits cloning efficiency of B16 melanoma cells by 50% on a 2-h exposure was determined.; format: functional, cell-based, Mus musculus
How it was run: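 Clonogenic assay with B16 melanoma cells grown in monolayer culture. Cells were exposed to drug for 2 h, either in medium containing 10% fetal calf serum or in serum-free medium, and then cloned. IC50 is the concentration cutting cloning efficiency by 50%.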

[4] = system: B16; assay: (§1) In vivo maximum increase in lifespan produced in mice bearing ip B16 melanoma implanted tumor; format: functional, organism-based; conditions: Mus musculus
How it was run: (§2)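 M5076 sarcoma or B16 melanoma was maintained by serial transplantation in syngeneic mice and implanted ip. B6D2F1 mice received complexes ip daily for 10 days at five log-spaced doses encompassing the MTD. Activity was scored as increase in median lifespan versus untreated controls, at MTD; >25% ILS counted as active.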

[5] = system: M5076; assay: In vivo maximum increase in lifespan produced in mice bearing M5076 reticulum cell sarcoma implanted tumor; format: functional; conditions: Mus musculus; how it was run: as §2
[6] = system: Mus musculus; assay: In vivo maximally tolerated dose for B6D2F mice on an every day ip for 10 days regimen.; format: functional, organism-based
How it was run: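 B6D2F1 mice with ip-implanted M5076 reticulum cell sarcoma or B16 melanoma, kept by serial transplant in syngeneic mice. Complex dissolved in minimal DMA or ethanol plus equal saline, with Cremophor-EL if it precipitated. Made just before use and given ip daily for 10 days at five log-spaced doses spanning the MTD. Activity judged by median lifespan prolongation.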

[7] = as §1; format: organism-based; how it was run: as §2

IC50 [3]	Substance	MTD (uM day-1 kg-1) [1]	ILS [2]	ILS [4]	ILS [5]	MTD (uM day-1 kg-1) [6]	ILS [7]
	Bis [1,2-bis(diphenylphosphino)ethane] gold (I) 2-hydroxy-1-ethane sulphonate	2	78%				
	Bis [1,2-bis(diphenylphosphino)ethane] gold (I) Bromide Hydrate	2	83%				
4.5 µM	Bis [1,2-bis(diphenylphosphino)ethane] gold (I) Chloride Hydrate [listing 1 of 2 here]						
	Bis [1,2-bis(diphenylphosphino)ethane] gold (I) Chloride Hydrate [listing 2 of 2 here]	3	83%	38%	57%	2	
	Bis [1,2-bis(diphenylphosphino)ethane] gold (I) Iodide Hydrate	2	150%		52%	2	
	Bis [1,2-bis(diphenylphosphino)ethane] gold (I) Methanesulfonate	2	81%				
4 µM	Bis [1,2-bis(diphenylphosphino)ethane] gold (I) Nitrate [listing 1 of 2 here]						
	Bis [1,2-bis(diphenylphosphino)ethane] gold (I) Nitrate [listing 2 of 2 here]	3	90%				
2 µM	Bis [1,2-bis(diphenylphosphino)ethene] gold (I) Chloride [listing 1 of 2 here]						
	Bis [1,2-bis(diphenylphosphino)ethene] gold (I) Chloride [listing 2 of 2 here]	2	92%		69%	2	35%
0.6 µM	Bis [1,2-bis(diphenylphosphino)propane] gold (I) Chloride [listing 1 of 2 here]						
	Bis [1,2-bis(diphenylphosphino)propane] gold (I) Chloride [listing 2 of 2 here]	3	89%		116%	2	34%
	Bis [1,2-bis(dipyridine-2-ylphosphino)ethane] gold (I) Chloride Hydrate; chloride	8	75%			8	43%
	Bis [1,2-bis(dipyridine-4-ylphosphino)ethane] gold (I) Chloride Hydrate; chloride	6				4	
	Bis [1,2-bis[bis(3-fluorophenyl)phosphino)ethane] gold (I) Chloride	10	55%				
	Bis [1,2-bis[bis(4-fluorophenyl)phosphino)ethane] gold (I) Chloride	3	50%				
	Bis [1,2-bis[bis(5-H-dibenzophospholyl)ethane] gold (I) Nitrate	4	61%				
	Bis [1-dipphenyl,2-phenylmethylphosphino)ethane] gold (I) Chloride Hydrate; chloride	3	65%			2	
5 µM	Bis [(1-diphenylphosphino, 2-diethyl) ethane] gold (I) Chloride [listing 1 of 2 here]						
	Bis [(1-diphenylphosphino, 2-diethyl) ethane] gold (I) Chloride [listing 2 of 2 here]	4	54%		46%	2	
	CISPLATIN	7	125%		103%	5	75%
